Assay outcomes as filed in PubChem BioAssay.
Sampled rows, rich in hits. Any-hit rate of the full collection: about 4.5%.
CHOP UPR activ: apoptotic UPR (CHOP) activation | CHO-CHOP luciferase reporter, luminescence; percent of tunicamycin response over DMSO baseline | activation, % at 10 µM | 330,000 tested, 0.34% active;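 active = at 10 µM dose, activation of 40% or more, normalized to positive control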;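 also: 100% = tunicamycin at 10 µg/mL and 0% = DMSO alone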
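Dosing – one dose, 10 µM in 0.5% DMSO · System – CHO-CHOP cells, stable luciferase reporter of PERK-eIF2a-CHOP signalling · Input – 500 cells/well · Control set – tunicamycin 10 µg/mL final as positive, DMSO-only wells as negative · Timing – 6 h compound treatment, 37 °C · Measure – % activation vs tunicamycin · Technique – luminescence read with Steady-Glo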
PfM18AAP inh-1: PfM18AAP enzyme inhibition | AID 1822 | recombinant PfM18AAP, H-Glu-NHMec fluorogenic cleavage | 290,000 tested, 1.2% active | inhibition, % at 7.35 µM;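 active = inhibition above the campaign mean inhibition over all tested compounds plus 3 SD, cut at about 28% in these data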;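 also: 0% = plate median of test compound wells and 100% = 2 mM ZnCl2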
UPR XBP1 act: adaptive UPR (XBP1) activation | 330,000 tested, 0.33% active | activation, % at 20 µM | AID 463104 | CHO-XBP1 luciferase reporter, IRE1-XBP1 UPR activation, luminescence; percent of tunicamycin response, DMSO as zero;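 active = versus positive control, 20 µM dose yields 30% or more activation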;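 also: 100% = tunicamycin at 10 µg/mL and 0% = DMSO only wells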
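assay system = CHO-XBP1 luciferase reporter cells | amount = 1000 cells/well | buffer or medium = F12 plus 10% FBS | compound dosing = single point, 20 µM final compound, 1% DMSO | incubation = 16-18 h cell attachment at 37 °C, then 6 h compound exposure | detection = Steady-Glo luminescence read | controls = tunicamycin 10 µg/mL and vehicle-only wells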
p97 ATPase inh: human p97 ATPase inhibition | P55072 | recombinant p97 ATPase, Kinase-Glo ATP luminescence, 3 h | inhibition, % at 8 µM | 220,000 tested, 0.42% active | AID 1481; in the data active = inhibition above about 15%;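 also: 0% = DMSO vehicle and 100% = wells lacking enzyme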
Target sequence (P55072 whole entry, looked up): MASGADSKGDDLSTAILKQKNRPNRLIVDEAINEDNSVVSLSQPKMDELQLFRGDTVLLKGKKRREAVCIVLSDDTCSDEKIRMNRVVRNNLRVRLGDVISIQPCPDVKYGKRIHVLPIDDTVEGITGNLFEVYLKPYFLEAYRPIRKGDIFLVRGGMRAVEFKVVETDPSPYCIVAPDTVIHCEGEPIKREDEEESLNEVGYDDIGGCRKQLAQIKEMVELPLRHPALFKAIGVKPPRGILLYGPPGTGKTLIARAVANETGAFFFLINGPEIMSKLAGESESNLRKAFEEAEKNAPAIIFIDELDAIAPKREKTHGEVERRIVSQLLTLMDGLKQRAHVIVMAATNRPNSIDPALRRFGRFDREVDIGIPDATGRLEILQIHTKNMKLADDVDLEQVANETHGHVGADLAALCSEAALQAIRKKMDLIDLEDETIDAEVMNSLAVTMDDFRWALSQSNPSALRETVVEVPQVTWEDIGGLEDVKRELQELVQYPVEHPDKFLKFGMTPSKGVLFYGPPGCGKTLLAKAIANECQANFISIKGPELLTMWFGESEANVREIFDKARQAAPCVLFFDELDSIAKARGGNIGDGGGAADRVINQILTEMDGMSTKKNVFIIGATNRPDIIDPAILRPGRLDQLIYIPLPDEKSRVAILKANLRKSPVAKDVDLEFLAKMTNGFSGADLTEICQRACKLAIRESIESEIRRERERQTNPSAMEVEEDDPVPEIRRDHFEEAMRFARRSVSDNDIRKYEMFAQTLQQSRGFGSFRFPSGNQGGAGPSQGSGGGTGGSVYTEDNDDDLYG
NS3 helicase inh: blocks Hepatitis C virus NS3 helicase unwinding | NS3 helicase DNA unwinding, Cy5 molecular beacon fluorescence | inhibition, % at 10.9 µM | 290,000 tested, 0.56% active | AID 1800;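 active = inhibition above the mean of all tested compounds plus 3 SD, set per campaign, cut at about 35% in these data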;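 also: 0% = DMSO wells and 100% = thioflavine S control wells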
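System: Hepatitis C virus NS3 helicase domain fragment enzyme | Reagent: Annealed dual-labelled DNA beacon duplex, ATP-started | Compound dosing: 10.9 µM single point, 0.8% DMSO | Incubation: 1 h reaction at 25 °C, ATP-initiated | Technique: Cy5 fluorescence | Evaluation: Percent inhibition from t60/t0 fluorescence ratio | Benchmarks: Low DMSO, high thioflavine S at 110 µM | Replication: Singlicate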
CHOP inh: blocks CHOP induction under ER stress; CHO-K1 CHOP-promoter luciferase, tunicamycin-induced, 15-18 h; 220,000 tested, 3.8% active; inhibition, % at 10 µM;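 active = compounds that reduced the stress-induced luciferase reporter signal by more than about 70% of percent inhibition, limit read from the data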;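 also: 0% = tunicamycin plus vehicle and 100% = wells without tunicamycin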
PfM18AAP inh-2: PfM18AAP inhibition, confirmation | shares compounds with PfM18AAP inh-1 | recombinant PfM18AAP, H-Glu-NHMec fluorogenic cleavage | inhibition, % at 7.35 µM | 2,400 tested, 28% active;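 active = mean inhibition over replicate wells above the hit cutoff set for the earlier primary screen, cut at about 29% in these data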;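 also: 0% = median of test compound wells and 100% = 2 mM ZnCl2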
CTSL1 counter: Cathepsin L (human) inhibition, confirmation. 2,400 tested, under 10 active. purified cathepsin L1, Z-Leu-Arg-MCA fluorescence. inhibition, % at 5.96 µM. shares compounds with PfM18AAP inh-1;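 active = average inhibition across replicates above the hit cutoff set in the earlier primary screen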;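 also: 0% = median of test compound wells and 100% = Z-Phe-Ala-diazomethylketone 1 µM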
* marks the source's active call; other numbers are inactive results; / = no result shown.

SMILES	CHOP UPR activ	PfM18AAP inh-1	UPR XBP1 act	p97 ATPase inh	NS3 helicase inh	CHOP inh	PfM18AAP inh-2	CTSL1 counter
COCCN(C(=O)Cc1coc2cc(C)c(C)cc12)c1c(N)n(Cc2ccccc2)c(=O)[nH]c1=O	1.1	/	-4.8	/	/	/	/	/
O=C(CN1CCN(S(=O)(=O)N2CCCCCC2)CC1)Nc1ccc(Br)cc1	-0.2	3.1	-5.5	/	-7.8	/	/	/
CCOC(=O)c1sc(=S)n(C)c1NC(=O)c1ccccc1C	2.2	34.7*	-0.4	-0.7	-1.1	-4.7	6.1	2.3
CCC1CCCCN1CCCNC(=O)c1ccc2c(c1)NC(=O)CN2C (centres undefined)	0.4	32.4*	-2.5	/	16.5	/	-13.5	4.5
Cc1cc(C)c2cc(CN(Cc3ccco3)C(=O)NCc3ccccc3)c(=O)[nH]c2c1	-2.3	35.0*	-0.5	-4.6	3.2	38.1	-18.9	-1.9
Cc1cc(C)cc(NC(=O)Nn2cnnc2)c1	-0.5	54.5*	-3.3	/	3.1	/	37.4*	-2.8
O=c1c(O)c(-c2ccc(O)c(O)c2)oc2cc(O)cc(O)c12	6.3	76.1*	-0.8	/	14.0	-9.6	65.1*	-4.9
CCCCN1C(=O)C(O)(c2ccccc2)c2cc(Br)ccc21 (centres undefined)	2.3	7.8	-1.3	/	1.0	/	/	/
COCCSc1ccccc1C(=O)NCCCn1ccnc1	0.6	35.8*	0.9	3.2	-2.2	-36.7	-25.0	-1.2
Oc1ccccc1NCC(O)Cn1ccc2ccccc21 (centres undefined)	3.9	56.1*	9.0	7.0	6.8	47.8	18.1	0.7
O=C(Nc1ccc(Cl)cc1)Nc1ccc(Br)cn1	4.8	-12.2	-2.4	/	0.3	/	/	/
CC1(C)CC2(CC(c3ccccc3F)c3ccc(O)c(O)c3O2)NC(=S)N1 (centres undefined)	1.0	49.0*	-4.0	6.1	-24.0	5.0	80.9*	4.5
CC(=O)c1ccc(NC(=O)Cn2cnc(S(=O)(=O)N3CCC(C)CC3)c2)cc1	0.2	2.0	-2.4	/	-1.3	/	/	/
O=C1C=C(Nc2ccccc2)C(=O)c2ccccc21	2.8	4.0	3.2	-0.4	-1.8	26.8	/	/
Cc1ccccc1OCCC(=O)Nc1ccccc1C(=O)N1CCCCC1	-2.4	/	-1.5	/	/	/	/	/
COc1cc2c(cc1OC)C(c1cc3cccc(C)c3[nH]c1=O)N(C(=O)c1ccco1)CC2 (centres undefined)	-0.8	48.4*	8.9	/	-0.1	/	-36.3	-2.7
O=C(NNC(=O)c1cc(Cl)ccc1[N+](=O)[O-])c1csc(N2CCOCC2)n1	1.6	/	-2.7	/	/	/	/	/
O=C1/C(=C/c2ccc(O)c(O)c2)SC(=S)N1Nc1ccccc1	/	58.1*	/	9.0	24.1	27.1	30.9*	9.5
COc1cc(N/N=C/c2ccc(N(C)C)cc2)ncn1	-3.2	10.4	-11.3	1.2	-11.1	3.2	/	/
C/C(=N\NS(=O)(=O)c1ccc(Br)cc1)c1ccncc1	0.6	53.2*	-3.4	/	25.2	/	13.5	-5.4
CCn1cc(C(=O)O)c(=O)c2cc3c(cc21)OCO3	0.6	-2.8	-4.7	-0.1	-3.1	-6.8	/	/
Cc1ccc(/C=C/C(=O)Nc2nn[nH]n2)o1	0.0	51.3*	-3.3	8.1	11.1	-18.8	14.3	5.7
NC(=O)Cc1c[nH]c2cccc(O)c12	0.1	47.0*	0.3	8.0	-13.2	5.3	12.4	-4.6
NC(=O)NNc1cccc(Cl)n1	-0.6	47.0*	1.5	1.6	10.1	-11.8	7.9	1.2
NC(=O)c1cc([N+](=O)[O-])c(Cl)cc1NCc1cccnc1	-3.9	/	-0.6	/	/	/	/	/
SMILES	CHOP UPR activ	PfM18AAP inh-1	UPR XBP1 act	p97 ATPase inh	NS3 helicase inh	CHOP inh	PfM18AAP inh-2	CTSL1 counter
O=C(CC1C[C@H](C(=O)N2CCCCC2)[C@@]2(CCc3ccccc3)c3[nH]c4ccccc4c3CCN2C1=O)NCCCn1ccnc1 (some centres undefined)	2.6	/	2.0	/	/	/	/	/
CCOC(=O)C(NC(=O)N(C)C)(Nc1sc(C)c(CC)c1C#N)C(F)(F)F (centres undefined)	1.0	48.9*	-1.8	-0.4	8.2	36.2	0.7	-1.8
Nc1nncn1C(=O)CCCOc1ccccc1	-0.8	35.2*	-1.8	3.6	-7.5	1.7	50.3*	-2.5
COC(=O)C[C@H](NC(=O)Cn1cnc2c(SC)nc(N)nc21)C(=O)OC	-0.7	/	-1.9	/	/	/	/	/
COc1ccc(NC(=O)CSc2ccc3nnc(-c4cccnc4)n3n2)cc1OC	-1.4	-10.6	-3.1	/	5.4	/	/	/
COc1ccc(Nc2nc(NN)nc(C)c2[N+](=O)[O-])cc1	-1.7	51.8*	-6.9	3.5	0.5	14.0	22.2	-1.1
CC(C)NCC(O)c1ccc(O)c(O)c1 (centres undefined)	-0.9	66.2*	-8.1	/	10.9	11.9	51.1*	-4.4
Oc1ccc(/C=N/Nc2cccc(Cl)n2)c(O)c1	5.1	58.1*	6.6	/	1.8	/	57.3*	7.2
CN(C)C=Nc1nonc1-c1ccccc1	2.1	3.4	-0.2	6.1	0.9	9.5	/	/
O=C(CSc1nnc(CNc2ccccc2)o1)N1CCc2ccccc21	-1.5	-10.5	0.5	-0.9	-11.1	50.8	/	/
COc1ccc(Nc2nc(N/N=C/c3ccc(N(C)C)cc3)nc(C)c2[N+](=O)[O-])cc1	6.2	48.6*	11.0	2.6	1.8	3.4	-52.7	-0.8
O=C(C1CCCO1)N1CCN(S(=O)(=O)c2cc(C(F)(F)F)ccc2Cl)CC1 (centres undefined)	-1.6	/	-0.8	/	/	/	/	/
CC(C)CC(=O)Nc1cccc(C(C)O)c1 (centres undefined)	2.3	-2.4	-0.8	-0.4	5.2	-0.3	/	/
Cc1ccc(C)c(S(=O)(=O)NNC(=O)c2sc(NS(=O)(=O)c3ccccc3)nc2C)c1	-0.7	36.1*	-9.2	/	29.8	/	-9.9	-0.6
COCCCNC(=S)NNC(=S)Nc1ccccc1	0.2	40.4*	0.8	9.4	-4.7	-7.9	-14.1	5.6
CC1CCCC(C)N1/N=C/c1ccc(O)c(O)c1 (centres undefined)	-0.2	64.1*	1.4	/	18.8	/	46.4*	0.7
CCOC(=O)N1CCC(NC(=O)c2ccc3c(c2)sc2nc(-c4ccccc4)cn23)CC1	7.9	40.1*	0.5	4.8	-9.7	4.4	-16.5	0.4
COc1cnn(-c2ccccc2)c(=O)c1SCc1ccc(Cl)cc1Cl	-0.9	36.1*	-3.5	0.1	13.8	1.6	-29.6	-4.5
O=C(NCc1ccccn1)NC12CC3CC(CC(C3)C1)C2	3.3	-1.8	4.6	-1.1	-1.1	10.8	/	/
CCN(c1ccccc1)S(=O)(=O)c1cc(C(=O)Nc2cccc(Cl)c2)ccc1F	0.2	9.8	-0.5	1.8	-7.7	12.5	/	/
Cc1ccc(NC(=O)COC(=O)[C@@H]2CC(O)CN2S(=O)(=O)c2ccc3c(c2)OCCO3)cc1 (some centres undefined)	-1.6	/	-2.5	/	/	/	/	/
